Test results: ChEMBL document CHEMBL2034980, “N⁴-Phenyl-substituted 2-acetylpyridine thiosemicarbazones: cytotoxicity against human tumor cells, structure-activity relationship studies and investigation on the mechanism of action” (Bioorg Med Chem, 2012)
Calls of active or inactive are those of the source.

Experiments:
HeLa [1] = experiment: Induction of mitotic arrest in human HeLa cells assessed as reduction in cell density by immunofluorescence staining; assay type: functional, cell-based
Method in brief: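 HeLa cells (8000/well), collagen-coated plates, dosed within 4-6 h of seeding in quadruplicate with 10 twofold dilutions or vehicle (DMSO 0.1% final); 18 h at 37 °C, 5% CO2. Formaldehyde fixation, Hoechst 33342 nuclear stain, anti-α-tubulin/anti-phosphohistone H3 immunostaining; automated high-content imaging. Cell density from nuclear counts; EC50 read from dose-response cell density curves.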

T98G [2] = experiment: Induction of apoptosis in human T98G cells assessed as cell shrinkage at 1 uM after 48 hrs by DAPI staining; assay type: functional, cell-based
U-87MG ATCC [3] = experiment: Induction of apoptosis in human U87 cells assessed as appearance of autophagolysosomes at 1 uM after 48 hrs by acridine orange/ethidium bromide staining-based microscopy; assay type: functional, cell-based
Method in brief: (§1)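 After 48 h at 1 μM, cells were incubated for 15 min in serum-free medium containing 1 μg mL⁻¹ acridine orange and 1 μg mL⁻¹ ethidium bromide. The medium was removed and cells imaged by inverted fluorescence microscopy (530–650 nm). Green/orange nuclear patterns and acidic cytoplasmic vacuoles were scored.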

Bos taurus [4] = species: Bos taurus; experiment: Total inhibition of bovine brain tubulin polymerization at concentration close to compound solubility limit after 10 mins by spectrophotometry
Method in brief: (§2)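 Bovine brain tubulin (10 μM; 1 mg mL⁻¹) in 0.8 M monosodium glutamate with 1% DMSO was pre-incubated with compound (four twofold dilutions) at 30 °C, then cooled to 0 °C for 10 min. GTP (0.4 mM) was added and the temperature raised to 37 °C while A350 was followed.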

T98G [5] = experiment: Induction of apoptosis in human T98G cells assessed as membrane blebbing at 1 uM after 48 hrs […]; assay type: functional, cell-based
MCF7 [6] = experiment: Induction of apoptosis in human MCF7 cells assessed as chromatin condensation at 1 uM after 48 hrs by acridine orange/ethidium bromide staining-based microscopy; assay type: functional, cell-based; method in brief: as §1
MCF7 [7] = experiment: Induction of apoptosis in human MCF7 cells assessed as membrane blebbing at 1 uM after 48 hrs by DAPI staining; assay type: functional, cell-based
U-87MG ATCC [8] = experiment: Induction of apoptosis in human U87 cells assessed as DNA fragmentation at 1 uM after 48 hrs by DAPI staining; assay type: functional, cell-based
Method in brief: (§3)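 Cells were treated at 1 μM for 48 h, washed in PBS and fixed in 70% methanol for 30 min at room temperature. They were stained with 0.4 μg mL⁻¹ DAPI for 1 h in the dark, and nuclear condensation and fragmentation were scored by fluorescence microscopy (385–410 nm).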

U-87MG ATCC [9] = experiment: Induction of apoptosis in human U87 cells assessed as irregularities in cellular shape at 1 uM after 48 hrs by DAPI staining; assay type: functional, cell-based
MCF7 [10] = experiment: Cytotoxicity against human MCF7 cells after 48 hrs by MTT assay; assay type: functional, cell-based; conditions: for IC50: MCF7, 48 h, read-out: IC50
Method in brief: (§4)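 MTT assay. Cells were grown in DMEM with 10% FBS and penicillin/streptomycin at 37 °C under 5% CO2, seeded at 1–2×10^3 cells/well and treated 12 h later with 1×10^-12 to 1×10^-5 M ([…] from DMSO stock, final DMSO <0.5%) for 48 h. MTT was added at 0.5 mg mL⁻¹, formazan dissolved in DMSO and read at 570 nm. IC50 is the concentration giving 50% cytotoxicity. Quadruplicates, ≥3 independent experiments.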

HeLa [11] = experiment: Induction of mitotic arrest in human HeLa cells assessed as mitotic index measuring phosphohistone H3-positive cells by Hoechst 33342 staining; assay type: functional; conditions: read-out: MEC
Method in brief: (§5)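 HeLa cells (8000/well, collagen-coated plates) were dosed in quadruplicate within 4–6 h of seeding with 10 twofold dilutions or vehicle (0.1% DMSO) for 18 h at 37 °C. Cells were fixed, stained with Hoechst 33342 and immunostained for phosphohistone H3 (Ser10) and α-tubulin, then analysed by automated imaging. Positivity threshold: mean of 28 vehicle wells +1 SD. Values reported as MDEC and EC50.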

U-87MG ATCC [12] = experiment: Induction of apoptosis in human U87 cells assessed as chromatin condensation at 1 uM after 48 hrs by DAPI staining; assay type: functional, cell-based; method in brief: as §3
U-87MG ATCC [13] = experiment: Induction of apoptosis in human U87 cells assessed as membrane blebbing at 1 uM after 48 hrs by DAPI staining; assay type: functional, cell-based
Bos taurus [14] = species: Bos taurus; experiment: Inhibition of bovine brain tubulin polymerization at 5 to 20 uM after 10 mins by spectrophotometry; method in brief: as §2
MCF7 [15] = experiment: Induction of apoptosis in human MCF7 cells assessed as DNA fragmentation at 1 uM after 48 hrs by DAPI staining; assay type: functional, cell-based; method in brief: as §3
MCF7 [16] = experiment: Induction of apoptosis in human MCF7 cells assessed as cell shrinkage at 1 uM after 48 hrs by DAPI staining; assay type: functional, cell-based
MCF7 [17] = experiment: Induction of apoptosis in human MCF7 cells assessed as irregularities in cellular shape at 1 uM after 48 hrs by DAPI staining; assay type: functional, cell-based
T98G [18] = experiment: Induction of apoptosis in human T98G cells assessed as irregularities in cellular shape at 1 uM after 48 hrs by DAPI staining; assay type: functional, cell-based
HeLa [19] = experiment: Induction of mitotic arrest in human HeLa cells assessed as reduction in tubulin intensity by Hoechst 33342 staining; assay type: functional; conditions: read-out: MEC; method in brief: as §5
HeLa [20] = experiment: Induction of mitotic arrest in human HeLa cells assessed as nuclear condensation by Hoechst 33342 staining; assay type: functional; conditions: read-out: MEC; method in brief: as §5
T98G [21] = experiment: Cytotoxicity against human T98G cells expressing mutant p53 after 48 hrs by MTT assay; assay type: functional, cell-based; conditions: for IC50: read-out: IC50; method in brief: as §4
[22] = Haemolytic activity in human RBC after 1 hr by photometry; assay type: ADME, cell-based; conditions: Erythrocyte
Method in brief: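 Human EDTA blood was spun at 700xg for 10 min and the erythrocytes washed three times in cold PBS pH 7.4, then resuspended in it. Cells were incubated with varying compound concentrations for 1 h at 37 °C with shaking. After centrifugation, released haemoglobin was read at 540 nm to give the IC50. Mean ± SD, n = 4.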

U-87MG ATCC [23] = experiment: Induction of apoptosis in human U87 cells assessed as cell shrinkage at 1 uM after 48 hrs by DAPI staining; assay type: functional, cell-based
T98G [24] = experiment: Induction of apoptosis in human T98G cells assessed as chromatin condensation at 1 uM after 48 hrs by DAPI staining; assay type: functional, cell-based; method in brief: as §3
T98G [25] = experiment: Induction of apoptosis in human T98G cells assessed as chromatin condensation at 1 uM after 48 hrs by acridine orange/ethidium bromide staining-based microscopy; assay type: functional, cell-based; method in brief: as §1
[26] = (§6) Cytotoxicity against human U87 cells expressing wild-type p53 after 48 hrs by MTT assay; assay type: functional, cell-based, U-87MG ATCC; conditions: U-87 MG, read-out: IC50; method in brief: as §4
U-87MG ATCC [27] = experiment: as §6; assay type: functional, cell-based; method in brief: as §4
T98G [28] = experiment: Induction of apoptosis in human T98G cells assessed as appearance of autophagolysosomes at 1 uM after 48 hrs by acridine orange/ethidium bromide staining-based microscopy; assay type: functional, cell-based; method in brief: as §1
MCF7 [29] = experiment: Induction of apoptosis in human MCF7 cells assessed as chromatin condensation at 1 uM after 48 hrs by DAPI staining; assay type: functional, cell-based; method in brief: as §3
U-87MG ATCC [30] = experiment: Induction of apoptosis in human U87 cells assessed as chromatin condensation at 1 uM after 48 hrs by acridine orange/ethidium bromide staining-based microscopy; assay type: functional, cell-based; method in brief: as §1
MCF7 [31] = experiment: Induction of apoptosis in human MCF7 cells assessed as appearance of autophagolysosomes at 1 uM after 48 hrs by acridine orange/ethidium bromide staining-based microscopy; assay type: functional, cell-based; method in brief: as §1
T98G [32] = experiment: Induction of apoptosis in human T98G cells assessed as DNA fragmentation at 1 uM after 48 hrs by DAPI staining; assay type: functional, cell-based; method in brief: as §3

| Compound | Activity (T98G [2]) | Activity (U-87MG ATCC [3]) | Activity (T98G [5]) | Activity (MCF7 [6]) | Activity (MCF7 [7]) | Activity (U-87MG ATCC [8]) | Activity (U-87MG ATCC [9]) | Activity (MCF7 [10]) | IC50 (MCF7 [10]) [nM] | Activity (U-87MG ATCC [12]) | Activity (U-87MG ATCC [13]) | Activity (MCF7 [15]) | Activity (MCF7 [16]) | Activity (MCF7 [17]) | Activity (T98G [18]) | Activity (T98G [21]) | IC50 (T98G [21]) [nM] | IC50 [22] [nM] | Activity (U-87MG ATCC [23]) | Activity (T98G [24]) | further results |
| --- | --- | --- | --- | --- | --- | --- | --- | --- | --- | --- | --- | --- | --- | --- | --- | --- | --- | --- | --- | --- | --- |
| CC(=NNC(=S)Nc1ccc(Cl)cc1)c1ccccn1 (mixture of isomers) | Active | Active | Active | Active | Active | Active | Active | Dose-dependent effect | 8.5 | Active | Active | Active | Active | Active | Active | Dose-dependent effect | 5.9 | > 10000 | Active | Active | EC50 (HeLa [1]): 9200 nM; inhibition (Bos taurus [4]): inactive; minimal effective concentration (HeLa [11]): > 50 µM; inhibition (Bos taurus [14]): Active; minimal effective concentration (HeLa [19]): 3.6 µM; minimal effective concentration (HeLa [20]): 5.8 µM; Activity (T98G [25]): Active; IC50 [26]: 1.7 nM; Activity (U-87MG ATCC [27]): Dose-dependent effect; Activity (T98G [28]): Active; Activity (MCF7 [29]): Active; Activity (U-87MG ATCC [30]): Active; Activity (MCF7 [31]): Active; Activity (T98G [32]): Active |
| COc1cc2c(c(OC)c1OC)-c1ccc(OC)c(=O)cc1[C@@H](NC(C)=O)CC2 [COLCHICINE] |  |  |  |  |  |  |  |  |  |  |  |  |  |  |  |  |  |  |  |  | EC50 (HeLa [1]): 30 nM; minimal effective concentration (HeLa [11]): 0.02 µM; minimal effective concentration (HeLa [19]): 0.01 µM; minimal effective concentration (HeLa [20]): 0.01 µM |
| CC(=NNC(=S)Nc1ccccc1)c1ccccn1 (mixture of isomers) | Active | Active | Active | Active | Active | Active | Active | Dose-dependent effect | 0.18 | Active | Active | Active | Active | Active | Active | Dose-dependent effect | 6.8 | > 10000 | Active | Active | Activity (T98G [25]): Active; IC50 [26]: 1.4 nM; Activity (U-87MG ATCC [27]): Dose-dependent effect; Activity (T98G [28]): Active; Activity (MCF7 [29]): Active; Activity (U-87MG ATCC [30]): Active; Activity (MCF7 [31]): Active; Activity (T98G [32]): Active |
| CC(=NNC(=S)Nc1ccccc1F)c1ccccn1 (mixture of isomers) | Active | Active | Active | Active | Active | Active | Active | Dose-dependent effect | 0.39 | Active | Active | Active | Active | Active | Active | Dose-dependent effect | 3.1 | > 10000 | Active | Active | Activity (T98G [25]): Active; IC50 [26]: 5 nM; Activity (U-87MG ATCC [27]): Dose-dependent effect; Activity (T98G [28]): Active; Activity (MCF7 [29]): Active; Activity (U-87MG ATCC [30]): Active; Activity (MCF7 [31]): Active; Activity (T98G [32]): Active |
